Measurements from article PMC5565762 (International Journal for Parasitology: Drugs and Drug …, 2017).

Legend:
[1] = tested on: Bloodstream T. b. brucei; test: Glucose consumption; type: cell-based, Trypanosoma brucei brucei; settings: compound at its EC50, 4 h
Method in brief: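 Bloodstream T. b. brucei were seeded at 5.3–5.8 × 10^6 parasites/mL in HMI-9 with 10% FBS (37 °C, 5% CO2). They were exposed for 4 h to test compound at a fixed concentration, or to suramin 78 nM, ebselen 5 μM, tri-thiazol 0.31 μM or 1% DMSO vehicle. Viable cells were counted in a Neubauer chamber, cells were spun down at 2000 g for 10 min, and supernatant glucose was measured on an analyzer. Consumption is given as g/L per million cells per hour; triplicates, SD.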

[2] = tested on: redox biosensor hGrx-roGFP2 in bloodstream T. b. brucei; test: Intracellular redox changes in T. brucei redox reporter cell line; type: cell-based, Trypanosoma brucei brucei; settings: for oxidation of the biosensor: 4 h, 0.54 μM 13, 1.49 μM 15, 78 nM suramin, 25 μM menadione
Method in brief: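 The strain 427 line 449 bloodstream reporter line expresses hGrx-roGFP2, induced with 1 μg/mL oxytetracycline for 24 h. Parasites at 2 × 10^6/mL were treated for 4 h at 37 °C with test compound, 25 μM menadione, 78 nM suramin or 1% DMSO. A parallel sample then received 1 mM DTT for 15 min. Cells were stained with PI (2 μg/mL) and GFP (530/40 nm) was read on PI-negative cells by flow cytometry. Values are % biosensor reduction versus DMSO without DTT; triplicates, SD.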

[3] = tested on: Bloodstream T. b. brucei; test: Inhibition of glucose uptake; type: cell-based, Trypanosoma brucei brucei; settings: 30 min
[4] = tested on: Bloodstream T. b. brucei (strain 427) cell line 449; test: Viability assay of bloodstream trypanosomes; type: cell-based; settings: Trypanosoma brucei, 24 h
Method in brief: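 Bloodstream parasites at 5 × 10^5 cells/mL in HMI-9 with 10% FBS received test compound (5 μM final; nifurtimox 15 μM) or 1% DMSO, in triplicate, for 24 h at 37 °C and 5% CO2. Cells were diluted into PBS with 1% glucose, stained with propidium iodide (2 μg/mL) and counted by flow cytometry. Viability is the % of the DMSO-control cell count. EC50 came from 7-point curves (triplicates) fitted to a sigmoidal Hill equation; SD.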

[5] = tested on: murine macrophages (cell line J774); test: Viability assay of murine macrophages; type: cell-based; settings: murine macrophages vs T. b. brucei
Method in brief: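 J774 murine macrophages were grown in DMEM with 10% FBS, penicillin and streptomycin at 37 °C in 5% CO2. Cells were exposed to 7 concentrations of test compound, each in triplicate, for 24 h, and viability was measured with WST-1 reagent as % of DMSO-treated control. EC50 was derived by fitting a sigmoidal Hill equation; SD.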

For `O=c1c2ccccc2[se]n1-c1ccccc1` [ebselen], the “reduction of glucose consumption vs vehicle” value [1] was 44% and the “anti-proliferative activity with respect to the DMSO control” value ([1]; not statistically significant) was “some anti-proliferative activity”.

With `CC1=CC(=O)c2ccccc2C1=O` [menadione] the “oxidation of the biosensor” value [2] was 60% and the “reversal of biosensor oxidation by DTT” value ([2]; after 4 h treatment, 15 min with 1 mM DTT) was “fully reversible”.

`Cc1ccc(C(=O)Nc2ccc(S(=O)(=O)O)c3cc(S(=O)(=O)O)cc(S(=O)(=O)O)c23)cc1NC(=O)c1cccc(NC(=O)Nc2cccc(C(=O)Nc3cc(C(=O)Nc4ccc(S(=O)(=O)O)c5cc(S(=O)(=O)O)cc(S(=O)(=O)O)c45)ccc3C)c2)c1` [suramin] was tested, and the “oxidation of the biosensor” value [2] was “did not induce redox changes” and the “capacity to metabolize glucose compared to the control condition” value ([1]; vs DMSO) was under 30%.

For `O=C(CCc1ccc(O)cc1)c1c(O)cc(O)cc1O` [phloretin], the “reduction of glucose uptake” value ([3]; 500 μM) was 63%.

In the case of `CC1CS(=O)(=O)CCN1/N=C/c1ccc([N+](=O)[O-])o1` (centres unmarked) [NFX, nifurtimox], the “glucose uptake compared to vehicle treated cells” value ([3]; 5X EC50 (13 2.7 μM, 15 7.45 μM, nifurtimox 50 μM)) is reported as “A similar outcome”, the EC50 ([4]; read-out: EC50 against T. b. brucei) is reported as about 10 µM and the viability at 15 µM ([4]; read-out: Parasite survival) is reported as 28.2 ± 5.5%. For the same compound, the “selectivity index (SI)” value [5] was about 10.
